The source made the active and inactive calls.
Key:
Radish [1] = test: Pre-emergence herbicidal activity against Raphanus sativus var.Long scarlet (radish) seeds assessed as seed germination inhibition at 1 mol/l at 25 degC after 72 hr by laboratory-based agar medium bioassay; format: functional, organism-based
Procedure, shortened: (§1)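 Solutions tested at 1 to 1 × 10^-4 mol L^-1. 10 seeds/dish, 5 randomized replicate dishes angled ~70°. Incubated 72 h at 25 °C in light. Solvent and no-solvent controls. Germination, root length and shoot length recorded.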

Radish [2] = test: Pre-emergence herbicidal activity against Raphanus sativus var.Long scarlet (radish) seeds assessed as seed germination at 0.1 mol/l at 25 degC after 72 hr by laboratory-based agar medium bioassay relative to control; format: functional; procedure, shortened: as §1
Radish [3] = test: Pre-emergence herbicidal activity against Raphanus sativus var.Long scarlet (radish) seeds assessed as root length at 0.1 mol/l at 25 degC after 72 hr by laboratory-based agar medium bioassay relative to 1,8-Cineole; format: functional
Procedure, shortened: (§2)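 Agar-plate assay as above: compound in organic solvent evaporated onto Ca/B water agar, 10 seeds × 5 dishes, 72 h at 25 °C in light. Germination, root length or shoot length at 0.1 mol L^-1 expressed relative to 1,8-cineole.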

Lolium rigidum [4] = test: Pre-emergence herbicidal activity against Lolium rigidum seeds assessed as root length at 0.1 mol/l at 25 degC after 72 hr by laboratory-based agar medium bioassay relative to control; format: functional; procedure, shortened: as §1
Radish [5] = test: Pre-emergence herbicidal activity against Raphanus sativus var.Long scarlet (radish) seeds assessed as concentration required to suppress shoot growth at 25 degC after 72 hr by laboratory-based agar medium bioassay; format: functional
Radish [6] = test: Pre-emergence herbicidal activity against Raphanus sativus var.Long scarlet (radish) seeds assessed as concentration required to suppress root growth at 25 degC after 72 hr by laboratory-based agar medium bioassay; format: functional
Lolium rigidum [7] = test: Pre-emergence herbicidal activity against Lolium rigidum seeds assessed as concentration required to suppress seed germination at 25 degC after 72 hr by laboratory-based agar medium bioassay; format: functional
Radish [8] = test: Pre-emergence herbicidal activity against Raphanus sativus var.Long scarlet (radish) seeds assessed as concentration required to suppress seed germination at 25 degC after 72 hr by laboratory-based agar medium bioassay; format: functional
Lolium rigidum [9] = test: Pre-emergence herbicidal activity against Lolium rigidum seeds assessed as shoot length at 0.1 mol/l at 25 degC after 72 hr by laboratory-based agar medium bioassay relative to control; format: functional; procedure, shortened: as §1
Radish [10] = test: Pre-emergence herbicidal activity against Raphanus sativus var.Long scarlet (radish) seeds assessed as shoot length at 0.1 mol/l at 25 degC after 72 hr by laboratory-based agar medium bioassay relative to control; format: functional; procedure, shortened: as §1
Radish [11] = test: Pre-emergence herbicidal activity against Raphanus sativus var.Long scarlet (radish)seeds assessed as seed germination inhibition at 25 degC after 72 hr by laboratory-based agar medium bioassay; format: functional, organism-based; procedure, shortened: as §1
Radish [12] = test: Pre-emergence herbicidal activity against Raphanus sativus var.Long scarlet (radish) seeds assessed as shoot length at 0.1 mol/l at 25 degC after 72 hr by laboratory-based agar medium bioassay relative to 1,8-Cineole; format: functional; procedure, shortened: as §2
Radish [13] = test: Pre-emergence herbicidal activity against Raphanus sativus var.Long scarlet (radish) seeds assessed as root length at 0.1 mol/l at 25 degC after 72 hr by laboratory-based agar medium bioassay relative to control; format: functional; procedure, shortened: as §1
Lolium rigidum [14] = test: Pre-emergence herbicidal activity against Lolium rigidum seeds assessed as concentration required to suppress shoot growth at 25 degC after 72 hr by laboratory-based agar medium bioassay; format: functional
Lolium rigidum [15] = test: Pre-emergence herbicidal activity against Lolium rigidum seeds assessed as concentration required to suppress root growth at 25 degC after 72 hr by laboratory-based agar medium bioassay; format: functional
Lolium rigidum [16] = test: Pre-emergence herbicidal activity against Lolium rigidum seeds assessed as seed germination at 0.1 mol/l at 25 degC after 72 hr by laboratory-based agar medium bioassay relative to 1,8-Cineole; format: functional; procedure, shortened: as §2
Lolium rigidum [17] = test: Pre-emergence herbicidal activity against Lolium rigidum seeds assessed as seed germination at 0.1 mol/l at 25 degC after 72 hr by laboratory-based agar medium bioassay relative to control; format: functional; procedure, shortened: as §1
Lolium rigidum [18] = test: Pre-emergence herbicidal activity against Lolium rigidum seeds assessed as shoot length at 0.1 mol/l at 25 degC after 72 hr by laboratory-based agar medium bioassay relative to 1,8-Cineole; format: functional; procedure, shortened: as §2
Radish [19] = test: Pre-emergence herbicidal activity against Raphanus sativus var.Long scarlet (radish) seeds assessed as seed germination at 0.1 mol/l at 25 degC after 72 hr by laboratory-based agar medium bioassay relative to 1,8-Cineole; format: functional; procedure, shortened: as §2
Lolium rigidum [20] = test: Pre-emergence herbicidal activity against Lolium rigidum seeds assessed as root length at 0.1 mol/l at 25 degC after 72 hr by laboratory-based agar medium bioassay relative to 1,8-Cineole; format: functional; procedure, shortened: as §2
Radish [21] = test: Pre-emergence herbicidal activity against Raphanus sativus var.Long scarlet (radish) seeds assessed as shoot growth inhibition at 25 degC after 72 hr by laboratory-based agar medium bioassay; format: functional, organism-based; procedure, shortened: as §1
Radish [22] = test: Pre-emergence herbicidal activity against Raphanus sativus var.Long scarlet (radish) seeds assessed as root growth inhibition at 25 degC after 72 hr by laboratory-based agar medium bioassay; format: functional, organism-based; procedure, shortened: as §1
Lolium rigidum [23] = test: Pre-emergence herbicidal activity against Lolium rigidum seeds assessed as shoot growth inhibition at 0.001 to 0.01 mol/l at 25 degC after 72 hr by laboratory-based agar medium bioassay; format: functional, organism-based; procedure, shortened: as §1
Radish [24] = test: Pre-emergence herbicidal activity against Raphanus sativus var.Long scarlet (radish) seeds assessed as shoot growth inhibition at 1 mol/l at 25 degC after 72 hr by laboratory-based agar medium bioassay; format: functional, organism-based; procedure, shortened: as §1
Radish [25] = test: Pre-emergence herbicidal activity against Raphanus sativus var.Long scarlet (radish) seeds assessed as shoot length at 0.1 mol/l at 25 degC after 72 hr by filter paper bioassay relative to control; format: functional
Procedure, shortened: (§3)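 Seeds on sterile filter paper wetted with 1 mL aqueous solution containing 3.4 × 10^-4 g mL^-1 Tween 80. Eucalyptus oil tested at 0.0154 g mL^-1, giving about 0.1 mol L^-1 1,8-cineole. Dishes sealed and kept flat. 10 seeds/dish, 5 dishes. Incubated 72 h at 25 °C under 135–195 μE m^-2 s^-1 light. Germination, root length or shoot length compared with control.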

Lolium rigidum [26] = test: Pre-emergence herbicidal activity against Lolium rigidum seeds assessed as shoot length at 0.1 mol/l at 25 degC after 72 hr by filter paper bioassay relative to control; format: functional; procedure, shortened: as §3
Radish [27] = test: Pre-emergence herbicidal activity against Raphanus sativus var.Long scarlet (radish) seeds assessed as concentration required to suppress seed germination at 25 degC after 72 hr by filter paper bioassay; format: functional
Procedure, shortened: (§4)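 Two seed-plate formats. Filter paper: sterile paper wetted with 1 mL aqueous solution containing 3.4 × 10^-4 g mL^-1 Tween 80, dish sealed and flat. 10 seeds/dish, 5 dishes per concentration. Incubated 72 h at 25 °C under light. Threshold taken by one-way ANOVA at P = 0.05.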

Lolium rigidum [28] = test: Pre-emergence herbicidal activity against Lolium rigidum seeds assessed as concentration required to suppress seed germination at 25 degC after 72 hr by filter paper bioassay; format: functional; procedure, shortened: as §4
Radish [29] = test: Pre-emergence herbicidal activity against Raphanus sativus var.Long scarlet (radish) seeds assessed as seed germination at 0.1 mol/l at 25 degC after 72 hr by filter paper bioassay relative to control; format: functional; procedure, shortened: as §3
Lolium rigidum [30] = test: Pre-emergence herbicidal activity against Lolium rigidum seeds assessed as root length at 0.1 mol/l at 25 degC after 72 hr by filter paper bioassay relative to control; format: functional; procedure, shortened: as §3
Radish [31] = test: Pre-emergence herbicidal activity against Raphanus sativus var.Long scarlet (radish) seeds assessed as root length at 0.1 mol/l at 25 degC after 72 hr by filter paper bioassay relative to control; format: functional; procedure, shortened: as §3
Lolium rigidum [32] = test: Pre-emergence herbicidal activity against Lolium rigidum seeds assessed as concentration required to suppress shoot growth at 25 degC after 72 hr by filter paper bioassay; format: functional; procedure, shortened: as §4
Lolium rigidum [33] = test: Pre-emergence herbicidal activity against Lolium rigidum seeds assessed as seed germination at 0.1 mol/l at 25 degC after 72 hr by filter paper bioassay relative to control; format: functional; procedure, shortened: as §3
Lolium rigidum [34] = test: Pre-emergence herbicidal activity against Lolium rigidum seeds assessed as concentration required to suppress root growth at 25 degC after 72 hr by filter paper bioassay; format: functional; procedure, shortened: as §4
Radish [35] = test: Pre-emergence herbicidal activity against Raphanus sativus var.Long scarlet (radish) seeds assessed as concentration required to suppress root growth at 25 degC after 72 hr by filter paper bioassay; format: functional; procedure, shortened: as §4
Radish [36] = test: Pre-emergence herbicidal activity against Raphanus sativus var.Long scarlet (radish) seeds assessed as concentration required to suppress shoot growth at 25 degC after 72 hr by filter paper bioassay; format: functional; procedure, shortened: as §4

Row | SMILES | Activity (Radish [2]) | Ratio (Radish [3]) | Activity (Lolium rigidum [4]) | Activity (Radish [5]) | Activity (Radish [6]) | Activity (Lolium rigidum [7]) | Activity (Radish [8]) | Activity (Lolium rigidum [9]) | Activity (Radish [10]) | Ratio (Radish [12]) | Activity (Radish [13]) | Activity (Lolium rigidum [14]) | Activity (Lolium rigidum [15]) | Ratio (Lolium rigidum [16]) | Activity (Lolium rigidum [17]) | Ratio (Lolium rigidum [18]) | Ratio (Radish [19]) | Ratio (Lolium rigidum [20]) | further results
1 | CCCCCC(=O)O[C@@H]1C[C@@]2(C(C)C)CC[C@@]1(C)O2 (racemic) [2-Exo-hexoxy-1,4-cineole] |  |  |  |  |  |  |  |  |  |  |  |  |  |  |  |  |  |  | Activity (Radish [1]): inactive
2 | CC(C)[C@]12CC[C@@](C)(O1)[C@H](OC(=O)c1ccccc1)C2 (racemic) [2-exo-benzoxy-1,4-cineole] | 82.9% | 0.7 | 28% | 0.01 mol/L | 0.01 mol/L | 0.1 mol/L | inactive | 23.7% | 64% | 1 | 54.7% | 0.0001 mol/L | 0.0001 mol/L | 0.7 | 46.3% | 1.2 | 0.4 | 0.8 | Activity (Radish [11]): inactive
3 | CC(C)(C)CC(=O)O[C@H]1C[C@@]2(C)CC[C@H]1C(C)(C)O2 (racemic) [3-exo-t-butylacetoxy-1,8-cineole] | 31.4% | 0.5 | 64.9% | inactive | inactive | 0.1 mol/L | 0.1 mol/L | 44.8% | 90.9% | 0.7 | 72.5% | 0.001 mol/L | 0.01 mol/L | 0.3 | 97.8% | 0.6 | 1.1 | 0.3 | Activity (Radish [21]): inactive; Activity (Radish [22]): inactive
4 | CC12CCC(C(=O)C1)C(C)(C)O2 (racemic) [3-oxo-1,8-cineole] | 10% | 1.8 | 18.9% | 0.01 mol/L | 0.01 mol/L | 0.1 mol/L | 0.01 mol/L | 18.2% | 29.3% | 2.2 | 20.5% | 0.0001 mol/L | 0.1 mol/L | 0.9 | 33.3% | 1.6 | 3.4 | 1.2 | Activity (Lolium rigidum [23]): inactive
5 | Cc1ccccc1CO[C@@H]1C[C@@]2(C(C)C)CCC1(C)O2 [CINMETHYLIN] | 85.7% | 0.8 |  | 0.01 mol/L | 0.0001 mol/L |  | 1 mol/L |  | 62.5% | 1 | 36.5% |  |  |  |  |  | 0.4 |  | Activity (Radish [24]): inactive
6 | CC12CCC(CC1)C(C)(C)O2 [EUCALYPTOL] |  |  |  |  |  |  |  |  |  |  |  |  |  |  |  |  |  |  | Activity (Radish [25]): 64.7%; Activity (Lolium rigidum [26]): 28.4%; Activity (Radish [27]): 0.1 mol/L; Activity (Lolium rigidum [28]): 0.1 mol/L; Activity (Radish [29]): 34.1%; Activity (Lolium rigidum [30]): 22.4%; Activity (Radish [31]): 37.1%; Activity (Lolium rigidum [32]): 0.1 mol/L; Activity (Lolium rigidum [33]): 30.2%; Activity (Lolium rigidum [34]): 0.1 mol/L; Activity (Radish [35]): 1 mol/L; Activity (Radish [36]): 1 mol/L

From ChEMBL document CHEMBL3045579, “Herbicidal activity of cineole derivatives” (2010)
